From ChEMBL document CHEMBL1240473, “Synthesis and bioassay of aminosulfonyl-1,3,4-oxadiazoles and their interconversion to 1,3,4-thiadiazoles” (2010)
Values after ≈ are worked out from the molar mass of the structure shown.

Assays:
Format in all cases: functional
[1] = test system: Bacillus subtilis; assay: Antimicrobial activity against Bacillus subtilis NCIM 2063 after 24 hrs by microdilution susceptibility method; details: NCIM 2063, 24 h
Method in brief: (§1)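 Broth microdilution MIC with NCIM strains. Compounds and the references (chloramphenicol, antibacterial; ketoconazole, antifungal) were dissolved in DMSO at 800 and diluted two-fold from 400 down to 6.25. Wells were inoculated with the microbial suspension and incubated at 36 °C, 24 h for bacteria and 48 h for fungi. MIC was the lowest concentration with no visible growth.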

[2] = test system: Klebsiella pneumoniae; assay: Antimicrobial activity against Klebsiella pneumoniae NCIM 2957 after 24 hrs by microdilution susceptibility method; details: NCIM 2957, 24 h; method in brief: as §1
[3] = test system: Proteus vulgaris; assay: Antimicrobial activity against Proteus vulgaris NCIM 2027 after 24 hrs by microdilution susceptibility method; details: NCIM 2027, 24 h
[4] = test system: Staphylococcus aureus; assay: Antimicrobial activity against Staphylococcus aureus NCIM 5021 at 100 ug/disk after 24 hrs by agar disc-diffusion method; details: NCIM 5021, 24 h, read-out: DIZ
Method in brief: (§2)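 Agar disc diffusion with NCIM strains. Sterile 6 mm filter-paper discs were moistened with compound in DMSO at 100 or 200 per disc and placed on agar plates pre-inoculated with each organism. Plates were incubated at 37 °C. Growth-inhibition zone diameter was read at 24 h for bacteria and 48 h for fungi.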

[5] = test system: Staphylococcus aureus; assay: Antimicrobial activity against Staphylococcus aureus NCIM 5021 at 200 ug/disk after 24 hrs by agar disc-diffusion method; details: NCIM 5021, 24 h, read-out: DIZ; method in brief: as §2
[6] = test system: Bacillus subtilis; assay: Antimicrobial activity against Bacillus subtilis NCIM 2063 at 100 ug/disk after 24 hrs by agar disc-diffusion method; details: NCIM 2063, 24 h, read-out: DIZ; method in brief: as §2
[7] = test system: Bacillus subtilis; assay: Antimicrobial activity against Bacillus subtilis NCIM 2063 at 200 ug/disk after 24 hrs by agar disc-diffusion method; details: NCIM 2063, 24 h, read-out: DIZ; method in brief: as §2
[8] = test system: Klebsiella pneumoniae; assay: Antimicrobial activity against Klebsiella pneumoniae NCIM 2957 at 100 ug/disk after 24 hrs by agar disc-diffusion method; details: NCIM 2957, 24 h, read-out: DIZ; method in brief: as §2
[9] = test system: Klebsiella pneumoniae; assay: Antimicrobial activity against Klebsiella pneumoniae NCIM 2957 at 200 ug/disk after 24 hrs by agar disc-diffusion method; details: NCIM 2957, 24 h, read-out: DIZ; method in brief: as §2
[10] = test system: Proteus vulgaris; assay: Antimicrobial activity against Proteus vulgaris NCIM 2027 at 100 ug/disk after 24 hrs by agar disc-diffusion method; details: NCIM 2027, 24 h, read-out: DIZ
[11] = test system: Proteus vulgaris; assay: Antimicrobial activity against Proteus vulgaris NCIM 2027 at 200 ug/disk after 24 hrs by agar disc-diffusion method; details: NCIM 2027, 24 h, read-out: DIZ
[12] = test system: Staphylococcus aureus; assay: Antimicrobial activity against Staphylococcus aureus NCIM 5021 after 24 hrs by microdilution susceptibility method; details: NCIM 5021, 24 h; method in brief: as §1
[13] = Antioxidant activity assessed as nitric oxide scavenging activity at 100 uM after 120 min by Griess assay
Method in brief: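 Sodium nitroprusside (5 mM) in phosphate buffer pH 7.4 was incubated with test compound dissolved in dioxane/methanol at 25 °C for 120 min. A solvent-only control was run in parallel. Aliquots were mixed 1:1 with Griess reagent (1% sulfanilamide, 0.1% N-naphthylethylenediamine dihydrochloride, 2% o-phosphoric acid in water).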

[14] = test system: Radical scavenging activity; assay: Antioxidant activity assessed as DPPH free radical scavenging activity at 100 uM after 20 mins
Method in brief: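 Compound solutions were added to DPPH in dioxane/ethanol and kept at ambient temperature for 20 min, then absorbance was read at 517 nm. Percent inhibition = (A_control − A_sample)/A_control × 100, […].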

[15] = test system: Fusarium solani; assay: Antimicrobial activity against Fusarium solani NCIM 1330 at 100 ug/disk after 48 hrs by agar disc-diffusion method; details: NCIM 1330, 48 h, read-out: DIZ; method in brief: as §2
[16] = test system: Fusarium solani; assay: Antimicrobial activity against Fusarium solani NCIM 1330 at 200 ug/disk after 48 hrs by agar disc-diffusion method; details: NCIM 1330, 48 h, read-out: DIZ; method in brief: as §2
[17] = test system: Curvularia lunata; assay: Antimicrobial activity against Curvularia lunata NCIM 716 at 100 ug/disk after 48 hrs by agar disc-diffusion method; details: NCIM 716, 48 h, read-out: DIZ; method in brief: as §2
[18] = test system: Curvularia lunata; assay: Antimicrobial activity against Curvularia lunata NCIM 716 at 200 ug/disk after 48 hrs by agar disc-diffusion method; details: NCIM 716, 48 h, read-out: DIZ; method in brief: as §2
[19] = test system: Aspergillus niger; assay: Antimicrobial activity against Aspergillus niger NCIM 596 at 100 ug/disk after 48 hrs by agar disc-diffusion method; details: NCIM 596, 48 h, read-out: DIZ; method in brief: as §2
[20] = test system: Aspergillus niger; assay: Antimicrobial activity against Aspergillus niger NCIM 596 at 200 ug/disk after 48 hrs by agar disc-diffusion method; details: NCIM 596, 48 h, read-out: DIZ; method in brief: as §2
[21] = test system: Fusarium solani; assay: Antimicrobial activity against Fusarium solani NCIM 1330 after 48 hrs by microdilution susceptibility method; details: NCIM 1330, 48 h; method in brief: as §1
[22] = test system: Curvularia lunata; assay: Antimicrobial activity against Curvularia lunata NCIM 716 after 48 hrs by microdilution susceptibility method; details: NCIM 716, 48 h; method in brief: as §1
[23] = test system: Aspergillus niger; assay: Antimicrobial activity against Aspergillus niger NCIM 596 after 48 hrs by microdilution susceptibility method; details: NCIM 596, 48 h; method in brief: as §1

SMILES	zone of inhibition at 100 µg/disc [4] [mm]	zone of inhibition at 200 µg/disc [5] [mm]	zone of inhibition at 100 µg/disc [6] [mm]	zone of inhibition at 200 µg/disc [7] [mm]	zone of inhibition at 100 µg/disc [8] [mm]	zone of inhibition at 200 µg/disc [9] [mm]	zone of inhibition at 100 µg/disc [10] [mm]	zone of inhibition at 200 µg/disc [11] [mm]	Activity [13] [%]	Activity [14] [%]	zone of inhibition at 100 µg/disc [15] [mm]	zone of inhibition at 200 µg/disc [16] [mm]	zone of inhibition at 100 µg/disc [17] [mm]	zone of inhibition at 200 µg/disc [18] [mm]	zone of inhibition at 100 µg/disc [19] [mm]	zone of inhibition at 200 µg/disc [20] [mm]	also measured
O=C(N[C@H](CO)[C@H](O)c1ccc([N+](=O)[O-])cc1)C(Cl)Cl [CHLORAMPHENICOL]	35	41	38	44	37	42	42	45									MIC [1]: 6.25 µg/mL (≈ 19.3 µM); MIC [2]: 12.5 µg/mL (≈ 38.7 µM); MIC [3]: 12.5 µg/mL (≈ 38.7 µM); MIC [12]: 6.25 µg/mL (≈ 19.3 µM)
O=C1O[C@H]([C@@H](O)CO)C(O)=C1O									96.9	95.4							
O=S(=O)(Cc1nnc(CS(=O)(=O)c2ccccc2)o1)Nc1ccccc1	13	14	12	15	11	12	12	14	66.8	64.7	13	16	16	20	14	17	
O=S(=O)(Cc1nnc(CS(=O)(=O)c2ccccc2)s1)Nc1ccccc1	27	30	29	31	27	29	23	26	22.6	23.8	31	33	30	32	29	30	MIC [1]: 25 µg/mL (≈ 61 µM); MIC [2]: 50 µg/mL (≈ 122 µM); MIC [3]: 100 µg/mL (≈ 244 µM); MIC [21]: 100 µg/mL (≈ 244 µM); MIC [22]: 100 µg/mL (≈ 244 µM); MIC [23]: 50 µg/mL (≈ 122 µM); MIC [12]: 50 µg/mL (≈ 122 µM)
O=S(=O)(Cc1nnc(-c2ccccc2)s1)Nc1ccccc1	19	22	18	20	14	17	15	16	25.4	27.8	22	24	24	25	19	21	
Cc1ccc(NS(=O)(=O)Cc2nnc(-c3ccc(C)cc3)s2)cc1	20	23	22	24	18	19	13	15	29.4	32.3	19	22	21	24	17	18	
O=S(=O)(Cc1nnc(-c2ccccc2)o1)Nc1ccccc1	10	13	9	11	7	9	6	8	63.5	62.3	11	13	13	15	12	16	
O=S(=O)(Cc1nnc(CS(=O)(=O)c2ccc(Cl)cc2)o1)Nc1ccc(Cl)cc1	13	15	12	14	11	13	13	14	69.4	71	17	19	14	18	16	18	
Cc1ccc(NS(=O)(=O)Cc2nnc(-c3ccc(C)cc3)o2)cc1	10	12	9	10	7	8	7	9	54.3	58.1	12	15	14	16	10	12	
O=S(=O)(Cc1nnc(-c2ccc(Cl)cc2)o1)Nc1ccc(Cl)cc1	12	14	11	13	9	10	10	11	70.5	69.6	14	16	13	15	11	13	
Cc1ccc(NS(=O)(=O)Cc2nnc(CS(=O)(=O)c3ccc(C)cc3)o2)cc1	12	15	11	13	10	12	10	12	57.2	58.6	14	18	15	17	13	15	
CC(=O)N1CCN(c2ccc(OCC3COC(Cn4ccnc4)(c4ccc(Cl)cc4Cl)O3)cc2)CC1 (centres undefined) [KETOCONAZOLE]											38	42	41	44	36	39	MIC [21]: 12.5 µg/mL (≈ 23.5 µM); MIC [22]: 6.25 µg/mL (≈ 11.8 µM); MIC [23]: 6.25 µg/mL (≈ 11.8 µM)
